# From PMC10455042 (Biochemical engineering journal, 2023)
# Where a SMILES comes first, the peptide text is derived from it. [ ]: non-standard residue; d: D form.
# Experiments:
# [1] = RWRWR peptide alone; cited from earlier work
# Tau = experiment: Western blotting analysis of Tau levels in N2a cells treated with PROTACs; format: cell-based; conditions: N2a cells pre-treated with 10 μM PYR-41 for one hour, then co-incubated with 200 μM peptide for 12 h; western blot
# N2a cells = experiment: alamarBlue cell viability assay; format: cell-based; conditions: 24 h
# In short: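 N2a cells in MEM with 10% cosmic calf serum, plated at 1×10^4 cells/well two days before the assay, then PBS-washed. Exposed to increasing peptide concentrations (up to 200 µM) for 24 h at 37 °C, ECB-washed, then given alamarBlue in serum-free medium for 4 h at 37 °C. Fluorescence read at ex 532/[…], normalised to no-peptide control (F/C), triplicate average.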
# [2] = Peptide degradation assay in N2a lysates; format: in vitro ADME; conditions: 2 mg/mL N2a lysates, 37°C; HPLC, intact peptide
# [3] = flow cytometry; cited from earlier work
Compound,Peptide remaining after 2 hours (previously reported) [1],Decrease in Tau signal on co-incubation with E1 inhibitor PYR-41 (Tau),Effect on cell viability (N2a cells),Resistance to degradation in N2a lysates [2],Uptake (previously published) [3]
RWVRWpGRWIRQ [RWRWR],approximately 80%,–,–,–,–
CC[C@H](C)[C@H](NC(=O)[C@H](Cc1c[nH]c2ccccc12)NC(=O)[C@H](CCCNC(=N)N)NC(=O)CNC(=O)[C@H]1CCCN1C(=O)[C@@H](NC(=O)[C@H](CCCNC(=N)N)NC(=O)[C@@H](NC(=O)[C@H](Cc1c[nH]c2ccccc12)NC(=O)[C@H](CCCNC(=N)N)NC(C)=O)C(C)C)C(C)C)C(=O)N[C@@H](CCCNC(=N)N)C(=O)N[C@@H](CCC(N)=O)C(=O)N[C@@H](Cc1ccc(O)cc1)C(=O)N[C@@H](CCC(N)=O)C(=O)N[C@@H](CCC(N)=O)C(=O)N[C@@H](Cc1ccc(O)cc1)C(=O)N[C@@H](CCC(N)=O)C(=O)N[C@@H](CC(=O)O)C(=O)N[C@@H](C)C(=O)N[C@H](C(=O)N[C@@H](C)C(=O)N[C@@H](CC(=O)O)C(=O)N[C@@H](CCC(=O)O)C(=O)N[C@@H](CCC(N)=O)C(=O)NCC(N)=O)[C@@H](C)O [Peptide 2] (Ac-RWVRV[dP]GRWIRQYQQYQDATADEQG-NH2),–,decrease is negated,minimal effects on cell viability,more resistant to degradation than its unstructured counterpart Peptide 1,–
CC[C@H](C)[C@H](NC(=O)[C@H](Cc1ccc(O)cc1)NC(=O)[C@@H]1CCCN1C(=O)[C@H](C)NC(=O)[C@H](CC(C)C)NC(=O)[C@H](C)NC(=O)[C@H](CO)NC(=O)CNC(=O)[C@H](CO)NC(=O)CNC(=O)CNC(=O)[C@H](CCC(N)=O)NC(=O)[C@H](CCC(=O)O)NC(=O)[C@H](CC(=O)O)NC(=O)[C@H](C)NC(=O)[C@@H](NC(=O)[C@H](C)NC(=O)[C@H](CC(=O)O)NC(=O)[C@H](CCC(N)=O)NC(=O)[C@H](Cc1ccc(O)cc1)NC(=O)[C@H](CCC(N)=O)NC(=O)[C@H](CCC(N)=O)NC(=O)[C@H](Cc1ccc(O)cc1)NC(C)=O)[C@@H](C)O)C(=O)N1CCC[C@H]1C(=O)N[C@H](CCCNC(=N)N)C(=O)N[C@H](CCCNC(=N)N)C(=O)N[C@H](CCCNC(=N)N)C(=O)N[C@H](CCCNC(=N)N)C(=O)N[C@H](CCCNC(=N)N)C(=O)N[C@H](CCCNC(=N)N)C(=O)N[C@H](CCCNC(=N)N)C(=O)N[C@H](CCCNC(=N)N)C(N)=O [Peptide 1] (Ac-YQQYQDATADEQGGSGSALAPYIP[dR][dR][dR][dR][dR][dR][dR][dR]-NH2),–,–,minimal effects on cell viability,–,time-dependent uptake
